Data on 14 compounds can be found in PubChem BioAssay.

A short description of assay [1]: inhibitors of TNFa-induced NFkB p65 translocation, primary screen, imaging, HUVEC, MLSMR starter and 10KST1 sets (AID 438;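 active = inhibition above 20% together with a positive visual image hit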;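 also: compound added about 3h40 before a 20 min TNFalpha stimulation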;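 as to inhibition: signal is the nuclear over cytoplasmic p65 intensity ratio per well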). Conditions: HUVEC TNFa-induced p65 nuclear translocation; cell count: measured here: nuclei count (cytotoxicity indicator), at 2.08 µM; inhibition: at 2 µM, stronger effect = higher value, 0% TNFa-plus-vehicle, 100% no-TNFa wells.
The nature of assay [2]: reduction of polyQ htt aggregates in cells – imaging, exon1htt(103Q)mCFP cells, high-content imaging, primary screen (AID 483;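 active = visual image review flags a hit and inhibition of aggregation exceeds 20%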;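 also: compound exposure lasted 3 days before fixation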;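 as to nuclei count: percent of the per-plate median nuclei count of sample wells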). Conditions: exon1htt(103Q)mCFP cell line, aggregate imaging, at 2 µM; inhibition of aggregation: stronger effect = higher value; nuclei count: measured here: cell count, toxicity.
Assay [3] can be described thus: endothelial E-selectin expression blockers – imaging, HUVEC, immunofluorescence, MLSMR starter and 10KST1 sets, primary screen (AID 487;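 active = visually confirmed hit in the image check and inhibition above 20%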;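 as to inhibition: signal is fraction of cell area covered by stained E-selectin grains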;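 as to nuclei count: 100% = median nuclei count of all wells on the same plate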). The conditions noted are these: HUVEC TNFalpha-induced E-selectin immunofluorescence imaging, at 2 µM; inhibition: stronger effect = higher value; nuclei count: measured here: cell number, toxicity.
The target of assay [4] is Voltage-gated potassium channel subunit beta-2 (Rattus norvegicus) (UniProt P62483). As to the kind of experiment: inhibitors of rat Kvbeta2 reductase activity – biochemical, NADPH fluorescence, primary screen (AID 622;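 active = fluorescence slope higher than the sample average by over 3 SD, cut at about -0.22 in these data, passing the limit was not always enough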;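 also: slope of raw intensity against log time taken from 70 to 1610 s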). Conditions: recombinant KvBeta, 4-cyanobenzaldehyde reduction, at 10 µM, stronger effect = higher value.
Chain of Voltage-gated potassium channel subunit beta-2 (Rattus norvegicus) (P62483 whole entry, looked up): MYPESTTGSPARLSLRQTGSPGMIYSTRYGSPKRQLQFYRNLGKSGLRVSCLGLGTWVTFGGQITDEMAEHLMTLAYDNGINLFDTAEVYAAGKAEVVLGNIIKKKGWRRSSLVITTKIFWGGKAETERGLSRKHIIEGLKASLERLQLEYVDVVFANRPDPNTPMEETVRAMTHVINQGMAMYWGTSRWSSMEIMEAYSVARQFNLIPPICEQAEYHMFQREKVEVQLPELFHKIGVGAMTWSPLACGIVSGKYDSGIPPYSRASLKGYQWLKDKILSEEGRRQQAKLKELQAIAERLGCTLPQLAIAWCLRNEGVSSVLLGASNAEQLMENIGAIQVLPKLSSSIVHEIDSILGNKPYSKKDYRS
The target is the same in assay [5]. As to the kind of experiment: enhancers of rat Kvbeta2 NADPH turnover – biochemical, NADPH fluorescence, primary screen (AID 623;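 active = NADPH fluorescence slope more negative than the mean of all samples by about 3 SD, 99.7% confidence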;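 also: fluorescence intensity change per second fitted from 20 to 320 s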). Conditions: Recombinant KvBeta, NADPH fluorescence decrease slope, 10 min; at 10 µM; stronger effect = lower value.
In assay [6] the target is Muscarinic acetylcholine receptor M4 (Homo sapiens) (UniProt P08173). The assay can be described thus: M4-linked GIRK flux change, two-sided – cell-based, HEK293 M4/GIRK, thallium flux, BTC-AM, M4 allosteric agonist project, primary screen (AID 625;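 active = fluorescence slope after compound addition differing from the mean of all tested samples at 99.7% confidence, mostly higher but some lower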;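 also: thallium influx through GIRK channels coupled to M4 in HEK293 cells with BTC-AM dye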). The conditions noted are these: at 10 µM, actives lie on both sides. The method in brief:
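Assay system: HEK293 cells with M4 receptor and GIRK channels / Controls: carbachol and DMSO controls / Schedule: 1 h dye loading, 2 min kinetic read / Technique: kinetic fluorescence with BTC-AM dye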

The nature of assay [7]: blockers of RIG-like receptor reporter activation – cell-based, Sendai virus stimulus, luciferase, 10K MLSCN set, TLR/RLR signaling modifier project, primary screen (AID 602276;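 active = inhibition at or above 50% at 10 µM; inactive = inhibition below 50%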;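 also: firefly luciferase from ISG56 promoter only with Renilla not read in this screen; 0% = Sendai virus plus DMSO and 100% = medium plus DMSO without virus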). Conditions: HEK293 RL24 IRF3 luciferase reporter, at 10 µM, stronger effect = higher value.
The nature of assay [8]: TLR3 IRF3 reporter activation blockers – cell-based, poly I:C stimulus, luciferase, 10K MLSCN set, primary screen (AID 602277). The conditions noted are these: HEK293-TLR3 RL24 IRF3 luciferase reporter, at 10 µM, stronger effect = higher value.

Molecules are shown by their SMILES. Calls of active or inactive are those of the source.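 The calls were made as follows, unless noted: active = inhibition of the reporter signal at or above 50%; inactive = inhibition below 50%.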

Chain of Muscarinic acetylcholine receptor M4 (Homo sapiens) (P08173 whole entry, looked up): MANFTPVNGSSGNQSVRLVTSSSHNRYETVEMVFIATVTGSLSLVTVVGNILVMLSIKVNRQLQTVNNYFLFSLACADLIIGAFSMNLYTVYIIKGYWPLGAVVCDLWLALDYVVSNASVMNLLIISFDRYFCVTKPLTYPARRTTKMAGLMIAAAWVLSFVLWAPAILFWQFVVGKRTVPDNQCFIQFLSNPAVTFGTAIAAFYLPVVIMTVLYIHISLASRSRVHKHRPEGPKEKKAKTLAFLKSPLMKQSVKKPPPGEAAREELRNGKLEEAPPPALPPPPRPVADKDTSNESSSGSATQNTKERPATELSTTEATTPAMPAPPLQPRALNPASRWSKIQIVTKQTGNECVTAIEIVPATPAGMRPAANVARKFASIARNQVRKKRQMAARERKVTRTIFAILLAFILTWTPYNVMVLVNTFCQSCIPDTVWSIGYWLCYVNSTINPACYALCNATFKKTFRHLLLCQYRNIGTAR

Consider `CCC(C)C(NC(=O)C1CCC(C)CC1)C(=O)NCc1cccnc1` (centres undefined), for which the cell count in assay [1] stood at 320. For the same compound, the inhibition in assay [1] is -13.1% (inactive); in assay [3] it was 22.9% (inactive); in assay [7] it was 12.4% (inactive); in assay [8], 4.61% (inactive). Besides, the inhibition of aggregation in assay [2] is 1.5% (inactive). The nuclei count in assay [2] amounted to 103%; in assay [3], 102%. The fluorescence slope in assay [4] is -0.325 (inactive); in assay [6], 0.00576 (inactive). Also, in assay [5], the NADPH fluorescence slope is -5.6e-05 (inactive).
`Cc1ncoc1C(=O)Nc1ccccc1C(N)=O`: in assay [1], the cell count stood at 408. The inhibition in assay [1] is 3.5% (inactive); in assay [3], -2.5% (inactive); in assay [7], 1.59% (inactive); in assay [8], -3.92% (inactive). In assay [2], the inhibition of aggregation was 11.4% (inactive). The nuclei count was found to be 102% in assay [2] and 108% in assay [3]. Further, the fluorescence slope in assay [4] is -0.243 (inactive); in assay [6], 0.00516 (inactive). In addition, the NADPH fluorescence slope in assay [5] was -1.8e-07 (inactive).
Turning to `O=C(CN1C(=O)CC(c2ccccc2)=Nc2ccccc21)NCc1ccco1`, in assay [1], the cell count came to 255. In addition, the inhibition is -21.4% (inactive) in assay [1], 27.6% (inactive) in assay [3], 17.2% (inactive) in assay [7] and 18.1% (inactive) in assay [8]. The inhibition of aggregation in assay [2] was 6.1% (inactive). Further, the nuclei count in assay [2] was determined as 74%; in assay [3], 77.1%. Moreover, the fluorescence slope was -0.546 (inactive) in assay [4] and 0.00578 (inactive) in assay [6]. Moreover, in assay [5], the NADPH fluorescence slope was -4.6e-05 (inactive).
With `CCCCn1cnc2c(cnn2-c2ccc(Cl)cc2)c1=O`, in assay [1], the cell count is 342. Also, the inhibition is -16.3% (inactive) in assay [1], -72% (inactive) in assay [3], -48.5% (inactive) in assay [7] and -141% (inactive) in assay [8]. Also, in assay [2], the inhibition of aggregation is -4.9% (inactive). For the same compound, the nuclei count in assay [2] was 102%; in assay [3], 103%. Also, the fluorescence slope was -0.531 (inactive) in assay [4] and 0.00515 (inactive) in assay [6]. Also, the NADPH fluorescence slope in assay [5] is -2.1e-05 (inactive).
Take `Cc1cc(-c2ccccc2)nc2cc(C(N)=O)nn12`: the cell count in assay [1] came to 331. In addition, the inhibition in assay [1] was -5.5% (inactive); in assay [3], -129% (inactive); in assay [7], 15.9% (inactive); in assay [8], 13.7% (inactive). In addition, the inhibition of aggregation in assay [2] is 14.7% (inactive). Besides, the results for the nuclei count in assay [2] and in assay [3] were 86.6% and 116%, respectively. The fluorescence slope is -0.424 (inactive) in assay [4] and 0.0052 (inactive) in assay [6]. The NADPH fluorescence slope in assay [5] is -2.5e-05 (inactive).
For `Cc1ccc(CCNC(=O)Cn2cccc2)cc1`, in assay [1], the cell count was 349. For the same compound, the inhibition was -4.8% (inactive) in assay [1], -38.9% (inactive) in assay [3], 12.9% (inactive) in assay [7] and -5.93% (inactive) in assay [8]. Further, the inhibition of aggregation in assay [2] is -1.7% (inactive). Further, the nuclei count in assay [2] amounted to 105%; in assay [3] it was 103%. In addition, the fluorescence slope in assay [4] is -0.355 (inactive); in assay [6], 0.00566 (inactive). For the same compound, the NADPH fluorescence slope in assay [5] was -5.5e-05 (inactive).
`Cc1cccc(N2CCN(S(=O)(=O)c3ccc4c(c3)CCC(=O)N4)CC2C)c1` (centres undefined): in assay [1], the cell count was found to be 322. Moreover, the inhibition in assay [1] was 4.7% (inactive); in assay [3], -29.6% (inactive); in assay [7] it was 10.8% (inactive); in assay [8], 19.1% (inactive). Further, the inhibition of aggregation in assay [2] was 8.5% (inactive). In addition, the nuclei count in assay [2] worked out at 123%; in assay [3], 126%. The fluorescence slope in assay [4] was -0.453 (inactive); in assay [6] it was 0.00513 (inactive). In addition, the NADPH fluorescence slope in assay [5] is -0.00034 (inactive).
On to `CCOC(=O)CSc1nc(C)c(C(=O)OCC)s1`, for which, in assay [1], the cell count came out at 392. Further, the inhibition in assay [1] is 4% (inactive); in assay [3] it was -18.1% (inactive); in assay [7] it was 7.74% (inactive); in assay [8], 15.6% (inactive). Also, in assay [2], the inhibition of aggregation was -6.8% (inactive). Further, the nuclei count in assay [2] worked out at 106%; in assay [3] it was 137%. Besides, the fluorescence slope in assay [4] was -0.556 (inactive); in assay [6], 0.00612 (inactive). The NADPH fluorescence slope in assay [5] is -1.9e-05 (inactive).
With `O=C1CCCc2c1cc(C(=O)NCc1ccco1)c(=O)n2-c1ccc(Cl)cc1`, the cell count in assay [1] worked out at 220. Besides, the inhibition was 0.8% (inactive) in assay [1], 37.1% (inactive) in assay [3], 10.8% (inactive) in assay [7] and 3.62% (inactive) in assay [8]. In assay [2], the inhibition of aggregation was 5.3% (inactive). Moreover, the nuclei count was 91.5% in assay [2] and 80% in assay [3]. Further, the fluorescence slope in assay [4] is -0.52 (inactive); in assay [6], 0.0047 (inactive). In addition, in assay [5], the NADPH fluorescence slope was -5.7e-05 (inactive).
Consider `CSc1ccccc1NS(=O)(=O)c1ccccc1`, for which, in assay [1], the cell count is 558. Moreover, the inhibition is -1% (inactive) in assay [1], -8.2% (inactive) in assay [3], 13% (inactive) in assay [7] and 12.9% (inactive) in assay [8]. In assay [2], the inhibition of aggregation is -14.6% (inactive). Further, the nuclei count in assay [2] was determined as 96.9%; in assay [3], 105%. The fluorescence slope in assay [4] is -0.454 (inactive); in assay [6], 0.00445 (inactive). For the same compound, the NADPH fluorescence slope in assay [5] is 1.4e-05 (inactive).
Take `Cc1[nH]n2c(=O)cc(Cc3ccccc3)nc2c1C#N`: in assay [1], the cell count was 786. Moreover, the inhibition in assay [1] is -6.7% (inactive); in assay [3], -15.8% (inactive); in assay [7], 15.1% (inactive); in assay [8], 22% (inactive). Further, in assay [2], the inhibition of aggregation is 8.8% (inactive). Also, the nuclei count stood at 106% in assay [2] and 100% in assay [3]. Also, the fluorescence slope in assay [4] was -0.538 (inactive); in assay [6], 0.00532 (inactive). The NADPH fluorescence slope in assay [5] is -3.6e-05 (inactive).
On to `O=C(Cn1ccc2ccccc2c1=O)NCCC(=O)N1CCN(C2CCCCC2)CC1`, for which the cell count in assay [1] was 510. The inhibition in assay [1] was -3.8% (inactive); in assay [3] it was 15.7% (inactive); in assay [7] it was 9.9% (inactive); in assay [8], 18.5% (inactive). The inhibition of aggregation in assay [2] is 10.9% (inactive). The nuclei count is 83.8% in assay [2] and 110% in assay [3]. Besides, the fluorescence slope was -0.395 (inactive) in assay [4] and 0.00596 (inactive) in assay [6]. The NADPH fluorescence slope in assay [5] was 2.2e-05 (inactive).
Regarding `CSc1ccccc1C(=O)NC1CC2CCC1C2` (centres undefined), the cell count in assay [1] stood at 246. The inhibition in assay [1] is 4.5% (inactive); in assay [3], 15.4% (inactive); in assay [7], 24.1% (inactive); in assay [8], 24.1% (inactive). Also, the inhibition of aggregation in assay [2] is 13.1% (inactive). For the same compound, the results for the nuclei count in assay [2] and in assay [3] were 93.5% and 91.1%, respectively. Moreover, the fluorescence slope in assay [4] is -0.535 (inactive); in assay [6], 0.00469 (inactive). For the same compound, the NADPH fluorescence slope in assay [5] was -1.1e-05 (inactive).
`N#Cc1nc(-c2cccs2)oc1NCc1ccc(Cl)cc1`: in assay [1], the cell count came out at 341. Further, the inhibition in assay [1] was -8.1% (inactive); in assay [3] it was 47.2% (inactive); in assay [7], 18.3% (inactive); in assay [8] it was 10.5% (inactive). Moreover, in assay [2], the inhibition of aggregation was 19.1% (inactive). Further, the nuclei count in assay [2] amounted to 98.9%; in assay [3] it was 106%. For the same compound, the fluorescence slope is -0.526 (inactive) in assay [4] and 0.00571 (inactive) in assay [6]. The NADPH fluorescence slope in assay [5] is -2e-05 (inactive).
